Test results taken from ChEMBL document CHEMBL4477237, “Structure-Based Design of β5c Selective Inhibitors of Human Constitutive Proteasomes” (J Med Chem, 2016).

Experiments:
Homo sapiens = organism: Homo sapiens; experiment: Selectivity ratio of IC50 for immunoproteasome 20s subunit beta5 in human Raji cells to IC50 for constitutive proteasome 20s subunit beta5 in human Raji cells; type: cell-based
Method in brief: (§1)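 Initial screen in Raji cell extracts. Inhibitor at 0.01, 0.1, 1.0 and 10.0 µM final for 1 h at 37 °C, then ABP cocktail 1 h. In-gel fluorescence of β5c/β5i bands normalized to mock-treated extract, giving residual activity. Run once. IC50s from this screen feed the β5i/β5c ratio.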

[1] = molecular target: T1, Proteasome Macropain subunit MB1 (Homo sapiens, UniProt P28074); experiment: (§2) Inhibition of catalytic activity of constitutive proteasome 20s subunit beta5 in human Raji cells incubated for 1 hr by BODIPY(TMR)-NC-005-VS probe based competitive activity based protein profiling assay; type: cell-based
T1 sequence (P28074 whole entry): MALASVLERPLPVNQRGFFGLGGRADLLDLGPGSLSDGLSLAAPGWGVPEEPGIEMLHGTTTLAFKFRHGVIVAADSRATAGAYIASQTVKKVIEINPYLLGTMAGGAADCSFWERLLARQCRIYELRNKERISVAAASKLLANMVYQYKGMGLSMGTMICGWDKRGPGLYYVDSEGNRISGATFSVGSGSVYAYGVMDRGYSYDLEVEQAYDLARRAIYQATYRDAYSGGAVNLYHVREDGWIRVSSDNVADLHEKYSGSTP

[2] = molecular target: T2, Proteasome Macropain subunit MB1 (Homo sapiens) (UniProt P28074); experiment: Inhibition of catalytic activity of constitutive proteasome 20s subunit beta5 in human Raji cells assessed as residual activity at 0.01 uM incubated for 1 hr by BODIPY(TMR)-NC-005-VS probe based activity based protein profiling assay relative to control; type: cell-based; method in brief: as §1
T2 sequence (whole entry): T1 sequence (P28074 whole entry)

[3] = molecular target: Proteasome subunit beta type-8 (β5i, LMP7) (Homo sapiens) (UniProt P28062); experiment: Inhibition of catalytic activity of immunoproteasome 20s subunit beta5 in human Raji cells assessed as residual activity at 0.01 uM incubated for 1 hr by BODIPY(TMR)-NC-005-VS probe based competitive activity based protein profiling assay relative to control
[4] = molecular target: Proteasome subunit beta type-8 (β5i, LMP7) (Homo sapiens) (UniProt P28062); experiment: Inhibition of catalytic activity of immunoproteasome 20s subunit beta5 in human Raji cells incubated for 1 hr by BODIPY(TMR)-NC-005-VS probe based competitive activity based protein profiling assay
[5] = molecular target: Proteasome subunit beta type-9 (β1i, LMP2) (Homo sapiens) (UniProt P28065); experiment: Inhibition of catalytic activity of immunoproteasome 20s subunit beta1 in human Raji cells incubated for 1 hr by Cy5-NC-001 probe based competitive activity based protein profiling assay
[6] = molecular target: T2, Proteasome Macropain subunit MB1 (Homo sapiens); experiment: as §2; type: cell-based
[7] = molecular target: T3, Proteasome component C5 (Homo sapiens) (UniProt P20618); experiment: Inhibition of catalytic activity of constitutive proteasome 20s subunit beta1 in human Raji cells incubated for 1 hr by Cy5-NC-001 probe based competitive activity based protein profiling assay; type: cell-based
T3 sequence (whole entry): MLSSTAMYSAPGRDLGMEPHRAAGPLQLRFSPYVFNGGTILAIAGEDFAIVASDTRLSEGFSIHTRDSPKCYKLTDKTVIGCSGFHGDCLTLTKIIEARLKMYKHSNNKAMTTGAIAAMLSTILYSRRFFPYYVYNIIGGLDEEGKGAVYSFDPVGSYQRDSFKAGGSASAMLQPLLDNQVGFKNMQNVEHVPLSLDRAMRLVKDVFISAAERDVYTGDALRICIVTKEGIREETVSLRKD

[8] = molecular target: Proteasome Macropain subunit (Homo sapiens) (UniProt P49721); experiment: Inhibition of catalytic activity of constitutive proteasome 20s subunit beta2 in human Raji cells incubated for 1 hr by BODIPY(FL)-LU-112 probe based competitive activity based protein profiling assay; type: cell-based

SMILES	Ratio IC50 (Homo sapiens)	IC50 [1]	Activity [2]	Activity [3]	also measured
CC(C)C[C@H](NC(=O)[C@H](Cc1ccccc1)NC(=O)[C@H](CC1CCCC2CCCCC21)NC(=O)[C@H](Cc1ccccc1)N=[N+]=[N-])C(=O)[C@@]1(C)CO1 (stereo partly specified)	> 1.5	< 0.01 µM	40%	–	–
CC(C)C[C@H](NC(=O)[C@H](Cc1ccccc1)NC(=O)[C@@H](NC(=O)[C@H](Cc1ccccc1)N=[N+]=[N-])C1CCCCC1)C(=O)[C@@]1(C)CO1	2	0.033 µM	–	–	–
CC(C)C[C@H](NC(=O)[C@H](Cc1ccccc1)NC(=O)[C@H](Cc1ccc(-c2ccccc2)cc1)NC(=O)[C@H](Cc1ccccc1)N=[N+]=[N-])C(=O)[C@@]1(C)CO1	–	< 0.01 µM	9%	28%	–
CC(C)C[C@H](NC(=O)[C@H](Cc1ccccc1)NC(=O)[C@H](Cc1ccc2ccccc2c1)NC(=O)[C@H](Cc1ccccc1)N=[N+]=[N-])C(=O)[C@@]1(C)CO1	–	< 0.01 µM	14%	49%	–
C[C@H](NC(=O)[C@H](Cc1ccccc1)NC(=O)[C@H](C[C@H]1CC[C@H](c2ccccc2)CC1)NC(=O)[C@H](Cc1ccccc1)N=[N+]=[N-])C(=O)[C@@]1(C)CO1	2250	0.0038 µM	–	–	–
COc1ccc(C[C@H](NC(=O)[C@H](Cc2ccc3ccccc3c2)NC(=O)CN2CCOCC2)C(=O)N[C@@H](CC(C)C)C(=O)[C@@]2(C)CO2)cc1	–	< 0.01 µM	9%	23%	–
COc1ccc(C[C@H](NC(=O)[C@H](Cc2cccc3ccccc23)NC(=O)CN2CCOCC2)C(=O)N[C@@H](CC(C)C)C(=O)[C@@]2(C)CO2)cc1	–	< 0.01 µM	30%	36%	–
CC(C)C[C@H](NC(=O)[C@H](Cc1ccccc1)NC(=O)[C@H](CC1CCCCC1)NC(=O)[C@H](Cc1ccccc1)N=[N+]=[N-])C(=O)[C@@]1(C)CO1	> 5	< 0.01 µM	–	–	–
CC(C)C[C@H](NC(=O)[C@H](Cc1ccccc1)NC(=O)[C@H](CC1CC2CCC1C2)NC(=O)[C@H](Cc1ccccc1)N=[N+]=[N-])C(=O)[C@@]1(C)CO1 (stereo partly specified)	> 3	< 0.01 µM	24%	–	–
CC(C)C[C@H](NC(=O)[C@H](Cc1ccccc1)NC(=O)[C@H](CC(C)(C)C)NC(=O)[C@H](Cc1ccccc1)N=[N+]=[N-])C(=O)[C@@]1(C)CO1	4	0.018 µM	–	–	–
C[C@H](NC(=O)[C@H](Cc1ccccc1)NC(=O)[C@H](C[C@H]1CC[C@@H](C2CCCCC2)CC1)NC(=O)[C@H](Cc1ccccc1)N=[N+]=[N-])C(=O)[C@@]1(C)CO1	–	0.71 µM	–	–	–
CC(C)C[C@H](NC(=O)[C@H](Cc1ccccc1)NC(=O)[C@H](CCC1CCCCC1)NC(=O)[C@H](Cc1ccccc1)N=[N+]=[N-])C(=O)[C@@]1(C)CO1	1	0.036 µM	–	–	–
C[C@H](NC(=O)[C@H](Cc1ccccc1)NC(=O)[C@@H](NC(=O)[C@H](Cc1ccccc1)N=[N+]=[N-])[C@H](C)OC(C)(C)C)C(=O)[C@@]1(C)CO1	–	> 10 µM	–	–	–
CC(C)C[C@H](NC(=O)[C@H](Cc1ccccc1)NC(=O)[C@H](CC1CCC(C2CCCCC2)CC1)NC(=O)[C@H](Cc1ccccc1)N=[N+]=[N-])C(=O)[C@@]1(C)CO1 (stereo partly specified)	–	0.017 to 0.019 µM	–	–	pIC50(app) [4]: 6.36; pIC50(app) [5]: < 4; pIC50(app) [6]: 7.77; pIC50(app) [7]: < 4
CC(C)C[C@H](NC(=O)[C@H](Cc1ccccc1)NC(=O)[C@H](Cc1cccc2ccccc12)NC(=O)[C@H](Cc1ccccc1)N=[N+]=[N-])C(=O)[C@@]1(C)CO1	–	< 0.01 µM	12%	28%	–
CC(C)C[C@H](NC(=O)[C@H](Cc1ccccc1)NC(=O)[C@H](Cc1c[nH]c2ccccc12)NC(=O)[C@H](Cc1ccccc1)N=[N+]=[N-])C(=O)[C@@]1(C)CO1	–	< 0.01 µM	16%	49%	–
CC(C)C[C@H](NC(=O)[C@H](Cc1ccccc1)NC(=O)[C@@H](NC(=O)[C@H](Cc1ccccc1)N=[N+]=[N-])c1ccccc1)C(=O)[C@@]1(C)CO1	–	< 0.01 µM	44%	56%	–
COc1ccc(C[C@H](NC(=O)[C@H](CC23CC4CC(CC(C4)C2)C3)NC(=O)CN2CCOCC2)C(=O)N[C@@H](C)C(=O)[C@@]2(C)CO2)cc1	> 12	0.853 µM	–	–	–
CC1=C(C(=O)N[C@H](C)C(=O)N[C@@H](Cc2c[nH]c3ccccc23)C(=O)N[C@@H](CC2CCCCC2)C(=O)[C@@]2(C)CO2)Cc2ccccc21	–	> 1 µM	–	–	–
C[C@H](NC(=O)[C@H](Cc1ccccc1)NC(=O)[C@H](CC1CCC(C2CCCCC2)CC1)NC(=O)[C@H](Cc1ccccc1)N=[N+]=[N-])C(=O)[C@@]1(C)CO1 (stereo partly specified)	–	0.02 to 0.0747 µM	–	–	pIC50(app) [4]: 4.78; pIC50(app) [5]: < 4; pIC50(app) [6]: 7.13; pIC50(app) [7]: < 4
Cc1ccc(C[C@H](NC(=O)[C@H](Cc2ccccc2)N=[N+]=[N-])C(=O)N[C@@H](Cc2ccccc2)C(=O)N[C@@H](CC(C)C)C(=O)[C@@]2(C)CO2)cc1	–	< 0.01 µM	6%	15%	–
C[C@H](NC(=O)[C@H](Cc1ccccc1)NC(=O)[C@H](CC1CCCCC1)NC(=O)[C@H](Cc1ccccc1)N=[N+]=[N-])C(=O)[C@@]1(C)CO1	> 175	0.057 µM	–	–	–
C[C@H](NC(=O)[C@H](Cc1ccccc1)NC(=O)[C@H](C[C@H]1CC[C@@H](c2ccccc2)CC1)NC(=O)[C@H](Cc1ccccc1)N=[N+]=[N-])C(=O)[C@@]1(C)CO1	165	0.071 µM	–	–	–
CC(C)C[C@H](NC(=O)[C@H](Cc1ccccc1)NC(=O)[C@H](Cc1ccccc1)NC(=O)[C@H](Cc1ccccc1)N=[N+]=[N-])C(=O)[C@@]1(C)CO1	–	–	–	–	pIC50(app) [5]: 6.91; pIC50(app) [7]: < 4; pIC50(app) [8]: 7.18
COc1ccc(C[C@H](NC(=O)[C@H](CC23CC4CC(CC(C4)C2)C3)NC(=O)CN2CCOCC2)C(=O)N[C@@H](CC(C)C)C(=O)[C@@]2(C)CO2)cc1	1	0.853 µM	–	–	–
C[C@H](NC(=O)[C@H](Cc1ccccc1)NC(=O)[C@H](CC1CCC(C2CCCCC2)CC1)NC(=O)CN1CCOCC1)C(=O)[C@@]1(C)CO1 (stereo partly specified)	> 8	1.23 µM	–	–	–
COc1ccc(C[C@H](NC(=O)[C@H](CC2CCCCC2)NC(=O)CN2CCOCC2)C(=O)N[C@@H](CC(C)C)C(=O)[C@@]2(C)CO2)cc1	2	0.119 µM	–	–	–
C[C@H](NC(=O)[C@H](Cc1ccccc1)NC(=O)[C@H](Cc1ccc(-c2ccccc2)cc1)NC(=O)[C@H](Cc1ccccc1)N=[N+]=[N-])C(=O)[C@@]1(C)CO1	> 13	< 0.01 µM	–	–	–
COc1ccc(C[C@H](NC(=O)[C@H](Cc2ccc(-c3ccccc3)cc2)NC(=O)CN2CCOCC2)C(=O)N[C@@H](CC(C)C)C(=O)[C@@]2(C)CO2)cc1	–	< 0.01 µM	23%	44%	–
CC(C)C[C@H](NC(=O)[C@H](Cc1ccccc1)NC(=O)[C@H](CC1CCC2CCCCC2C1)NC(=O)[C@H](Cc1ccccc1)N=[N+]=[N-])C(=O)[C@@]1(C)CO1 (stereo partly specified)	> 2.5	< 0.01 µM	36%	–	–
